Experimental data published in ChEMBL document CHEMBL3352355, “Synthesis of novel polysubstituted (2SR,4RS)-2-heteroaryltetrahydro-1,4-epoxy-1-benzazepines and cis-2-heteroaryl-4-hydroxytetrahydro-1H-1-benzazepines as antiparasitic agents” (Eur J Med Chem, 2014).

System: not listed separately
Test: Selectivity index, ratio of CC50 for human THP1 cells to IC50 for promastigote stage of Leishmania infantum
Type: functional, THP-1
Conditions: not given
Outline: (§1)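 Selectivity index was calculated as CC50 in Vero (T. cruzi) or THP-1 (L. infantum) cells divided by parasite IC50. Both values came from 72 h mammalian-cell MTT assays and the parasite assays; SI ≥ 3 was defined as parasite-selective.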

SMILES	Selectivity Index
O[C@@H]1Cc2cc(OC(F)(F)F)ccc2N[C@H](c2cccs2)C1	4.4
Cc1ccsc1[C@@H]1C[C@H](O)Cc2cc(F)ccc2N1 (relative stereo)	28.9
Cc1ccc([C@@H]2C[C@H](O)Cc3ccccc3N2)o1 (relative stereo)	1.4
O[C@@H]1Cc2cc(OC(F)(F)F)ccc2N[C@H](c2ccco2)C1 (relative stereo)	2.9
Cc1ccc([C@@H]2C[C@H]3Cc4ccccc4N2O3)s1 (racemic)	9.6
O=[N+]([O-])c1ccc([C@@H]2C[C@H]3Cc4cc(F)ccc4N2O3)o1 (racemic)	50.4
Cc1ccsc1[C@@H]1C[C@H](O)Cc2cc(OC(F)(F)F)ccc2N1 (relative stereo)	5.5
Fc1ccc2c(c1)C[C@@H]1C[C@@H](c3ccc(Br)s3)N2O1 (racemic)	>40.6
Cc1ccsc1[C@@H]1C[C@H]2Cc3cc(Cl)ccc3N1O2 (racemic)	7.7

System: Leishmania infantum
Test: Antiparasitic activity against amastigote stage of Leishmania infantum infected in THP1 cells assessed as parasite growth inhibition after 24 hrs by hemocytometery
Type: functional, organism-based, THP-1
Conditions: Leishmania infantum, THP-1, 24 h; read-out: IC50
Outline: (§2)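 Host cells were Vero for T. cruzi (infected with tissue-derived trypomastigotes) and THP-1 (PMA-transformed, 10 ng/mL) for L. (L.) infantum (infected with late-phase promastigotes), at 1:10 cell:parasite for 24 h. Serial dilutions were given as two doses, the second on day 3 with a medium change. Read-out was % infected cells on methanol-fixed, Giemsa-stained slides (300 cells). IC50 came from sigmoidal regression; experiments in duplicate, concentrations in triplicate.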

SMILES	IC50
O[C@@H]1Cc2cc(OC(F)(F)F)ccc2N[C@H](c2cccs2)C1	> 101 µM
Cc1ccsc1[C@@H]1C[C@H](O)Cc2cc(F)ccc2N1 (relative stereo)	> 120 µM
Cc1ccc([C@@H]2C[C@H](O)Cc3ccccc3N2)o1 (relative stereo)	> 411 µM
O[C@@H]1Cc2cc(OC(F)(F)F)ccc2N[C@H](c2ccco2)C1 (relative stereo)	> 106 µM
Cc1ccc([C@@H]2C[C@H]3Cc4ccccc4N2O3)s1 (racemic)	> 389 µM
O=[N+]([O-])c1ccc([C@@H]2C[C@H]3Cc4cc(F)ccc4N2O3)o1 (racemic)	> 115 µM
Cc1ccsc1[C@@H]1C[C@H](O)Cc2cc(OC(F)(F)F)ccc2N1 (relative stereo)	> 97.1 µM
Fc1ccc2c(c1)C[C@@H]1C[C@@H](c3ccc(Br)s3)N2O1 (racemic)	> 295 µM
Cc1ccsc1[C@@H]1C[C@H]2Cc3cc(Cl)ccc3N1O2 (racemic)	> 344 µM

System: Leishmania infantum
Test: Antiparasitic activity against promastigote stage of Leishmania infantum infected in THP1 cells assessed as parasite growth inhibition […] by hemocytometery
Type: functional, organism-based
Conditions: THP-1
Outline: (§3)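 Exponential-phase T. cruzi Sylvio X10 epimastigotes (LIT medium with hiFCS) or L. (L.) infantum MHOM/BR/74/PP75 promastigotes (RPMI 1640, hemin, HEPES, 10% hiFCS) were exposed to threefold serial dilutions (0.3–300 µg/mL) for 72 h at 28 °C. Viable parasites were counted by hemocytometer with 0.25% eosin yellow. IC50 came from sigmoidal regression, given as mean ± SD.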

SMILES	IC50
O[C@@H]1Cc2cc(OC(F)(F)F)ccc2N[C@H](c2cccs2)C1	13.8 µM
Cc1ccsc1[C@@H]1C[C@H](O)Cc2cc(F)ccc2N1 (relative stereo)	62.5 µM
Cc1ccc([C@@H]2C[C@H](O)Cc3ccccc3N2)o1 (relative stereo)	189 µM
O[C@@H]1Cc2cc(OC(F)(F)F)ccc2N[C@H](c2ccco2)C1 (relative stereo)	45.9 µM
Cc1ccsc1[C@@H]1C[C@H](O)Cc2cc(OC(F)(F)F)ccc2N1 (relative stereo)	16.4 µM

System: Trypanosoma cruzi
Test: Antiparasitic activity against epimastigote stage of Trypanosoma cruzi infected in Vero cells assessed as parasite growth inhibition […] by hemocytometery
Type: functional, organism-based
Conditions: not given
Outline: as §3

SMILES	IC50
O[C@@H]1Cc2cc(OC(F)(F)F)ccc2N[C@H](c2cccs2)C1	87.8 µM
Cc1ccsc1[C@@H]1C[C@H](O)Cc2cc(F)ccc2N1 (relative stereo)	45.9 µM
Cc1ccc([C@@H]2C[C@H](O)Cc3ccccc3N2)o1 (relative stereo)	120 µM
O[C@@H]1Cc2cc(OC(F)(F)F)ccc2N[C@H](c2ccco2)C1 (relative stereo)	606 µM
Cc1ccc([C@@H]2C[C@H]3Cc4ccccc4N2O3)s1 (racemic)	147 µM
O=[N+]([O-])c1ccc([C@@H]2C[C@H]3Cc4cc(F)ccc4N2O3)o1 (racemic)	29.7 µM
Cc1ccsc1[C@@H]1C[C@H](O)Cc2cc(OC(F)(F)F)ccc2N1 (relative stereo)	10.7 µM
Fc1ccc2c(c1)C[C@@H]1C[C@@H](c3ccc(Br)s3)N2O1 (racemic)	34.7 µM
Cc1ccsc1[C@@H]1C[C@H]2Cc3cc(Cl)ccc3N1O2 (racemic)	11.7 µM

System: not listed separately
Test: Selectivity index, ratio of CC50 for African green monkey Vero cells to IC50 for amastigote stage of Trypanosoma cruzi
Type: functional
Conditions: not given
Outline: as §1

SMILES	Selectivity Index
Cc1ccc([C@@H]2C[C@H]3Cc4ccccc4N2O3)s1 (racemic)	9.6
O=[N+]([O-])c1ccc([C@@H]2C[C@H]3Cc4cc(F)ccc4N2O3)o1 (racemic)	1.5
Fc1ccc2c(c1)C[C@@H]1C[C@@H](c3ccc(Br)s3)N2O1 (racemic)	>5.4
Cc1ccsc1[C@@H]1C[C@H]2Cc3cc(Cl)ccc3N1O2 (racemic)	1.9

System: Trypanosoma cruzi
Test: Antiparasitic activity against amastigote stage of Trypanosoma cruzi infected in Vero cells assessed as parasite growth inhibition after 24 hrs by hemocytometery
Type: functional, organism-based
Conditions: Trypanosoma cruzi, Vero, 24 h; read-out: IC50
Outline: as §2

SMILES	IC50
O[C@@H]1Cc2cc(OC(F)(F)F)ccc2N[C@H](c2cccs2)C1	> 101 µM
Cc1ccsc1[C@@H]1C[C@H](O)Cc2cc(F)ccc2N1 (relative stereo)	> 120 µM
Cc1ccc([C@@H]2C[C@H](O)Cc3ccccc3N2)o1 (relative stereo)	> 411 µM
O[C@@H]1Cc2cc(OC(F)(F)F)ccc2N[C@H](c2ccco2)C1 (relative stereo)	> 106 µM
Cc1ccc([C@@H]2C[C@H]3Cc4ccccc4N2O3)s1 (racemic)	91.5 µM
O=[N+]([O-])c1ccc([C@@H]2C[C@H]3Cc4cc(F)ccc4N2O3)o1 (racemic)	284 µM
Fc1ccc2c(c1)C[C@@H]1C[C@@H](c3ccc(Br)s3)N2O1 (racemic)	54.6 µM
Cc1ccsc1[C@@H]1C[C@H]2Cc3cc(Cl)ccc3N1O2 (racemic)	99 µM

Same assay, conditions: vero

SMILES	IC50
Cc1ccsc1[C@@H]1C[C@H](O)Cc2cc(OC(F)(F)F)ccc2N1 (relative stereo)	ND(toxic)

System: not listed separately
Test: Selectivity index, ratio of CC50 for African green monkey Vero cells to IC50 for epimastigote stage of Trypanosoma cruzi
Type: functional
Conditions: not given
Outline: as §1

SMILES	Selectivity Index
O[C@@H]1Cc2cc(OC(F)(F)F)ccc2N[C@H](c2cccs2)C1	0.2
Cc1ccsc1[C@@H]1C[C@H](O)Cc2cc(F)ccc2N1 (relative stereo)	5.3
Cc1ccc([C@@H]2C[C@H](O)Cc3ccccc3N2)o1 (relative stereo)	3.1
O[C@@H]1Cc2cc(OC(F)(F)F)ccc2N[C@H](c2ccco2)C1 (relative stereo)	0.3
Cc1ccc([C@@H]2C[C@H]3Cc4ccccc4N2O3)s1 (racemic)	6
O=[N+]([O-])c1ccc([C@@H]2C[C@H]3Cc4cc(F)ccc4N2O3)o1 (racemic)	14.2
Cc1ccsc1[C@@H]1C[C@H](O)Cc2cc(OC(F)(F)F)ccc2N1 (relative stereo)	2.5
Fc1ccc2c(c1)C[C@@H]1C[C@@H](c3ccc(Br)s3)N2O1 (racemic)	>8.5
Cc1ccsc1[C@@H]1C[C@H]2Cc3cc(Cl)ccc3N1O2 (racemic)	15.6

System: Leishmania infantum
Test: Antiparasitic activity against promastigote stage of Leishmania infantum assessed as parasite growth inhibition after 72 hrs by hemocytometery
Conditions: not given

SMILES	IC50
Cc1ccc([C@@H]2C[C@H]3Cc4ccccc4N2O3)s1 (racemic)	52 µM
O=[N+]([O-])c1ccc([C@@H]2C[C@H]3Cc4cc(F)ccc4N2O3)o1 (racemic)	10.7 µM
Fc1ccc2c(c1)C[C@@H]1C[C@@H](c3ccc(Br)s3)N2O1 (racemic)	7.3 µM
Cc1ccsc1[C@@H]1C[C@H]2Cc3cc(Cl)ccc3N1O2 (racemic)	32.3 µM

System: not listed separately
Test: Cytotoxicity against human THP1 cells
Type: cell-based
Conditions: THP-1 cells
Outline: (§4)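 Vero monolayers or THP-1 cells (made adherent with 10 ng/mL PMA), in RPMI 1640 with 10% hiFCS, were exposed to compound (0.3–300 µg/mL) for 72 h at 37 °C, 5% CO2. Viability was measured by MTT, with formazan dissolved in DMSO and read at 580 nm. % cytotoxicity was calculated against untreated cells; CC50 came from sigmoidal regression, given as mean ± SD.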

SMILES	CC50
O[C@@H]1Cc2cc(OC(F)(F)F)ccc2N[C@H](c2cccs2)C1	61.5 µM
Cc1ccsc1[C@@H]1C[C@H](O)Cc2cc(F)ccc2N1 (relative stereo)	1810 µM
Cc1ccc([C@@H]2C[C@H](O)Cc3ccccc3N2)o1 (relative stereo)	262 µM
O[C@@H]1Cc2cc(OC(F)(F)F)ccc2N[C@H](c2ccco2)C1 (relative stereo)	134 µM
Cc1ccc([C@@H]2C[C@H]3Cc4ccccc4N2O3)s1 (racemic)	497 µM
O=[N+]([O-])c1ccc([C@@H]2C[C@H]3Cc4cc(F)ccc4N2O3)o1 (racemic)	539 µM
Cc1ccsc1[C@@H]1C[C@H](O)Cc2cc(OC(F)(F)F)ccc2N1 (relative stereo)	89.7 µM
Fc1ccc2c(c1)C[C@@H]1C[C@@H](c3ccc(Br)s3)N2O1 (racemic)	> 295 µM
Cc1ccsc1[C@@H]1C[C@H]2Cc3cc(Cl)ccc3N1O2 (racemic)	250 µM

System: not listed separately
Test: Cytotoxicity against African green monkey Vero cells
Type: cell-based
Conditions: chlorocebus sabaeus
Outline: as §4

SMILES	CC50
O[C@@H]1Cc2cc(OC(F)(F)F)ccc2N[C@H](c2cccs2)C1	20.4 µM
Cc1ccsc1[C@@H]1C[C@H](O)Cc2cc(F)ccc2N1 (relative stereo)	243 µM
Cc1ccc([C@@H]2C[C@H](O)Cc3ccccc3N2)o1 (relative stereo)	370 µM
O[C@@H]1Cc2cc(OC(F)(F)F)ccc2N[C@H](c2ccco2)C1 (relative stereo)	166 µM
Cc1ccc([C@@H]2C[C@H]3Cc4ccccc4N2O3)s1 (racemic)	878 µM
O=[N+]([O-])c1ccc([C@@H]2C[C@H]3Cc4cc(F)ccc4N2O3)o1 (racemic)	422 µM
Cc1ccsc1[C@@H]1C[C@H](O)Cc2cc(OC(F)(F)F)ccc2N1 (relative stereo)	26.7 µM
Fc1ccc2c(c1)C[C@@H]1C[C@@H](c3ccc(Br)s3)N2O1 (racemic)	> 295 µM
Cc1ccsc1[C@@H]1C[C@H]2Cc3cc(Cl)ccc3N1O2 (racemic)	183 µM
